Like-named read-outs stand apart in the source and are kept apart here.
Key:
[1] = system: LN-229 glioblastoma cells; assay: Antiproliferative screening, MTS cell viability assay; format: cell-based; conditions: Homo sapiens, LN-229, 72 h, read-out: IC50 LN-229
[2] = system: K-562 chronic myeloid leukemia cells; assay: Antiproliferative screening, IncuCyte cell growth; format: cell-based; conditions: Homo sapiens, K562, 72 h, read-out: IC50 K-562
HIV-2 ROD = assay: Antiretroviral assay in MT-4 cells, cytopathic effect; format: cell-based
Method in brief: (§1)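 MT-4 cells (1 × 10^6 cells/mL) were pre-incubated with test compound for 30 min at 37 °C. HIV-1 NL4.3 or HIV-2 ROD was then added according to the CCID50 of the viral stock. Cytopathic effect was scored microscopically 5 days post-infection. […] SI was taken as the CC50/EC50 ratio.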

[3] = system: HCT-116 colorectal carcinoma cells; assay: Antiproliferative screening, MTS cell viability assay; format: cell-based; conditions: Homo sapiens, HCT-116, 72 h, read-out: IC50 HCT-116
in vitro [4] = conditions: human
HIV-1 NL4.3 = assay: Antiretroviral assay in MT-4 cells, cytopathic effect; format: cell-based
Method in brief: as §1

[5] = system: HEL 299 normal human lung fibroblasts; assay: Antiproliferative screening on noncancerous cells; conditions: Homo sapiens, HEL 299, read-out: IC50 HEL 299
[6] = system: Capan-1 pancreatic adenocarcinoma cells; assay: Antiproliferative screening, MTS cell viability assay; format: cell-based; conditions: Homo sapiens, CAPAN-1, 72 h, read-out: IC50 Capan-1
in vitro [7] = conditions: human; remark: listed apart in the source
[8] = system: HL-60 acute myeloid leukemia cells; assay: Antiproliferative screening, IncuCyte cell growth; format: cell-based; conditions: Homo sapiens, HL-60, 72 h, read-out: IC50 HL-60
human coronavirus OC43 = assay: Antiviral assay, virus-induced cytopathic effect, MTS, HEL cells; format: cell-based; conditions: HEL cell culture
[9] = system: Z-138 non-Hodgkin lymphoma cells; assay: Antiproliferative screening, IncuCyte cell growth; format: cell-based; conditions: Homo sapiens, Z-138, 72 h, read-out: IC50 Z-138
[10] = system: NCI-H460 lung carcinoma cells; assay: Antiproliferative screening, MTS cell viability assay; format: cell-based; conditions: Homo sapiens, NCI-H460, 72 h, read-out: IC50 NCI-H460
[11] = Cytotoxicity in MT-4 cell culture; format: cell-based; conditions: human, MT-4 cells
[12] = system: DND-41 acute lymphoblastic leukemia cells; assay: Antiproliferative screening, IncuCyte cell growth; format: cell-based; conditions: Homo sapiens, DND41, 72 h, read-out: IC50 DND-41
[13] = system: human solid tumor and leukemia cell lines; format: cell-based; conditions: read-out: Antiproliferative IC50 across cancer cell lines
[14] = system: C. violaceum ATCC31532 QS-reporter strain; assay: Anti-QS screening, violacein production; format: cell-based; conditions: Chromobacterium violaceum, ATCC31532, read-out: Anti-QS IC50
MT-4 cells = assay: Cytotoxicity in MT-4 cell culture; format: cell-based; conditions: read-out: Cytotoxicity (CC50); MT-4 cell culture

## CCN(CC)CCCC(C)Nc1ccnc2cc(Cl)ccc12 (stereo not drawn) [CQ, chloroquine, reference compound]
[1]
  IC50: 8.9 ± 2.3 µM
[2]
  IC50: 50.6 ± 2.9 µM
HIV-2 ROD; MT-4 cell culture
  SI, selectivity index (CC50 to EC50 ratio) HIV-2 ROD: > 26.3
Human coronavirus 229E
  SI, selectivity index (CC50 to EC50 ratio) 229E: 29.1
[3]
  IC50: 65.5 ± 7.3 µM
In vitro [4]
  CC50: 40.8 ± 2.2 µM
HIV-1 NL4.3; MT-4 cell culture
  SI, selectivity index (CC50 to EC50 ratio) HIV-1 NL4.3: > 3.2
[5]
  IC50: 84.7 ± 15.3 µM
[6]
  IC50: 46.1 ± 1.3 µM
In vitro [7]
  selectivity ratio: ~30
[8]
  IC50: > 100 µM
Human coronavirus OC43
  SI, selectivity index (CC50 to EC50 ratio) OC43: 31.4
[9]
  IC50: 47.4 ± 5.3 µM
[10]
  IC50: > 100 µM
[11]
  CC50 at 5 days: > 100 µM
[12]
  IC50: 59.5 ± 3.5 µM

## Nc1cc(Cl)ccc1C(=O)NCCCCNc1ccnc2cc(Cl)ccc12 [Compound 12, 2-Amino-4-chloro-N-{4-[(7-chloroquinolin-4-yl)amino]butyl}benzamide]
[1]
  IC50: 2.8 ± 1.2 µM
[13]
  IC50: 2 to 10 µM
[2]
  IC50: 8.4 ± 3.2 µM
Human coronavirus 229E; HEL cell culture
  SI, selectivity index (CC50 to EC50 ratio) 229E: 4.6
[3]
  IC50: 8.9 ± 3 µM
In vitro [4]
  CC50: 8.3 ± 0.78 µM
[5]
  IC50: 7.4 ± 1.2 µM
[6]
  IC50: 6.3 ± 2.8 µM
[8]
  IC50: 9.8 ± 3.5 µM
Human coronavirus OC43
  SI, selectivity index (CC50 to EC50 ratio) OC43: > 10.4
[9]
  IC50: 7.2 ± 2.6 µM
[10]
  IC50: 7.3 ± 1.5 µM
[12]
  IC50: 9.2 ± 2.2 µM

## Nc1ccc(Br)cc1C(=O)NCCCCNc1ccnc2cc(Cl)ccc12 [Compound 13, 2-Amino-5-bromo-N-{4-[(7-chloroquinolin-4-yl)amino]butyl}benzamide]
[1]
  IC50: 3.1 ± 0.8 µM
[13]
  IC50: 2 to 10 µM
[2]
  IC50: 7.7 ± 1.1 µM
Human coronavirus 229E; HEL cell culture
  SI, selectivity index (CC50 to EC50 ratio) 229E: 5.4
[14]
  IC50: 3.7 µM
[3]
  IC50: 7 ± 0.3 µM
In vitro [4]
  CC50: 7.5 ± 1.3 µM
[5]
  IC50: 7.8 ± 1.8 µM
[6]
  IC50: 5.4 ± 1.8 µM
[8]
  IC50: 10.3 ± 3.2 µM
Human coronavirus OC43
  SI, selectivity index (CC50 to EC50 ratio) OC43: 5.0
[9]
  IC50: 6 ± 2.6 µM
[10]
  IC50: 5.3 ± 0.4 µM
[12]
  IC50: 7.8 ± 4.1 µM

## COc1cc(NC(C)CCCNC(=O)c2ccccc2N)c2ncccc2c1 (stereo not drawn) [Compound 14, 2-Amino-N-{4-[(6-methoxyquinolin-8-yl)amino]pentyl}benzamide]
[1]
  IC50: > 100 µM
[2]
  IC50: > 100 µM
[3]
  IC50: > 100 µM
HIV-1 NL4.3; MT-4 cell culture
  SI, selectivity index (CC50 to EC50 ratio) HIV-1 NL4.3: 8.4
[5]
  IC50: > 100 µM
[6]
  IC50: > 100 µM
[8]
  IC50: > 100 µM
[9]
  IC50: > 100 µM
[10]
  IC50: 76.7 ± 25 µM
[11]
  CC50 at 5 days: 78.2 ± 9.3 µM
[12]
  IC50: > 100 µM

## COc1cc(NC(C)CCCNC(=O)c2cc(Br)ccc2N)c2ncccc2c1 (stereo not drawn) [Compound 16, 2-Amino-5-bromo-N-{4-[(6-methoxyquinolin-8-yl)amino]pentyl}benzamide]
[1]
  IC50: > 100 µM
[2]
  IC50: > 100 µM
[3]
  IC50: > 100 µM
HIV-1 NL4.3; MT-4 cell culture
  SI, selectivity index (CC50 to EC50 ratio) HIV-1 NL4.3: 4.0
[5]
  IC50: > 100 µM
[6]
  IC50: > 100 µM
[8]
  IC50: > 100 µM
[9]
  IC50: > 100 µM
[10]
  IC50: > 100 µM
[11]
  CC50 at 5 days: 56.4 ± 1.6 µM
[12]
  IC50: > 100 µM

## CC(Cn1cnc2c(N)ncnc21)OCP(=O)(O)O (stereo not drawn) [PMPA, 2-phosphonomethoxypropyl adenine]
HIV-2 ROD; read-out: Antiviral activity (EC50) HIV-2 ROD, MT-4 cell culture, 5 days post-infection
  EC50: 0.6 µM
HIV-1 NL4.3; read-out: Antiviral activity (EC50) HIV-1 NL4.3, MT-4 cell culture, 5 days post-infection
  EC50: 1.6 µM
MT-4 cells
  CC50: > 100 µM

## COc1cc(NC(C)CCCN)c2ncccc2c1 (stereo not drawn) [PQ, primaquine, reference compound]
[1]
  IC50: 45.4 ± 1.2 µM
[2]
  IC50: 40.5 ± 6 µM
HIV-2 ROD; MT-4 cells
  Anti-HIV / antiretroviral activity in words: no anti-HIV activity
[3]
  IC50: 53.9 ± 4.2 µM
In vitro [4]
  CC50: > 100 µM
HIV-1 NL4.3; MT-4 cells
  Anti-HIV / antiretroviral activity in words: no anti-HIV activity
[5]
  IC50: > 100 µM
[6]
  IC50: 45.6 ± 3.5 µM
[8]
  IC50: 28.4 ± 1.6 µM
[9]
  IC50: 11.4 ± 1.1 µM
[10]
  IC50: > 100 µM
[11]
  CC50 at 5 days: 17.9 ± 8 µM
[12]
  IC50: 50.2 ± 16.7 µM

## CCC(CC)COC(=O)[C@H](C)N[P@](=O)(OC[C@H]1O[C@@](C#N)(c2ccc3c(N)ncnn23)[C@H](O)[C@@H]1O)Oc1ccccc1 [Remdesivir, remdesivir, reference compound]
Human coronavirus 229E; HEL cell culture
  SI, selectivity index (CC50 to EC50 ratio) 229E: > 160
In vitro [4]
  CC50: > 10 µM
Human coronavirus OC43
  SI, selectivity index (CC50 to EC50 ratio) OC43: > 250

Reference: article PMC8741576 (Molecular Diversity, 2022)
